Among the data in ChEMBL document CHEMBL5712901, “DOT1L inhibition blocks multiple myeloma cell proliferation by suppressing IRF4-MYC signaling” (2019) are Activity values, retold here.

Assay [1] concerns MM1.S. Kind of assay: Upregulation of CCDC96 gene in human MM1.S cells at 1 uM for 6 days by. Format: functional, cell-based. The conditions noted are these: time 6.0 day.
For assay [2], the system named is MM1.S. Kind of assay: Upregulation of CCL2 gene in human MM1.S cells at 1 uM for 6 days by. Type of assay: functional, cell-based. The conditions noted are these: time 6.0 day.
Assay [3] relates to MM1.S. Briefly: Upregulation of SNX10 gene in human MM1.S cells at 1 uM for 6 days by. Type of assay: functional, cell-based. The conditions noted are these: time 6.0 day.
For assay [4], the system named is MM1.S. Briefly: Upregulation of GTF2IRD2 gene in human MM1.S cells at 1 uM for 6 days by. Type of assay: functional, cell-based. The conditions noted are these: time 6.0 day. In a few lines: (§1)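 Human myeloma lines RPMI-8226 and MM.1S exposed to 1 μM DOT1L inhibitor, or DMSO, for 6 days. Whole-genome expression profiled on gene expression microarray.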
Assay [5] has as its system RPMI-8226. Kind of assay: Upregulation of ACOT11 gene in human RPMI-8226 cells at 1 uM for 6 days by. Type of assay: functional, cell-based. The conditions noted are these: time 6.0 day.
Assay [6] relates to RPMI-8226. Briefly: Effect on human RPMI-8226 cells assessed as change in Myc mRNA level at 1 uM for 6 days by qRT-PCR analysis. The conditions noted are these: time 6.0 day. (In general: Real-time PCR tracks product formation cycle by cycle.)
Assay [7] has as its system RPMI-8226. Briefly: Upregulation of HLA-DRB5 gene in human RPMI-8226 cells at 1 uM for 6 days by. Type of assay: functional, cell-based. The conditions noted are these: time 6.0 day.
Assay [8] has as its system MM1.S. Briefly: Upregulation of ZG16B gene in human MM1.S cells at 1 uM for 6 days by. Format: functional, cell-based. The conditions noted are these: time 6.0 day.
Assay [9] deals with RPMI-8226. Kind of assay: Upregulation of AIF1 gene in human RPMI-8226 cells at 1 uM for 6 days by. Type of assay: functional, cell-based. The conditions noted are these: time 6.0 day.
Assay [10] deals with MM1.S. Kind of assay: Upregulation of PPP1R1C gene in human MM1.S cells at 1 uM for 6 days by. Type of assay: functional, cell-based. The conditions noted are these: time 6.0 day.
For assay [11], the system named is RPMI-8226. Kind of assay: Upregulation of SLC9A9 gene in human RPMI-8226 cells at 1 uM for 6 days by. The conditions noted are these: time 6.0 day. Type of assay: functional, cell-based.
Assay [12] relates to MM1.S. Kind of assay: Upregulation of FZD1 gene in human MM1.S cells at 1 uM for 6 days by. Type of assay: functional, cell-based. The conditions noted are these: time 6.0 day. The procedure, abridged: as §1
Assay [13] deals with RPMI-8226. Kind of assay: Upregulation of MYOF gene in human RPMI-8226 cells at 1 uM for 6 days by. Type of assay: functional, cell-based. The conditions noted are these: time 6.0 day.
For assay [14], the system named is RPMI-8226. Kind of assay: Upregulation of IFI44 gene in human RPMI-8226 cells at 1 uM for 6 days by. Type of assay: functional, cell-based. The conditions noted are these: time 6.0 day.
The test system of assay [15] is RPMI-8226. Briefly: Upregulation of NOG gene in human RPMI-8226 cells at 1 uM for 6 days by. Format: functional, cell-based. The conditions noted are these: time 6.0 day.
Assay [16] has as its system MM1.S. Briefly: Upregulation of ID1 gene in human MM1.S cells at 1 uM for 6 days by. The conditions noted are these: time 6.0 day. Format: functional, cell-based.
In assay [17] the test system is RPMI-8226. Briefly: Upregulation of GLYATL1 gene in human RPMI-8226 cells at 1 uM for 6 days by. Type of assay: functional, cell-based. The conditions noted are these: time 6.0 day. In a few lines:
as §1

Another assay has as its system KMS-12-BM. Briefly: Upregulation of DOT1L in human KMS-12-BM cells by qRT-PCR analysis. Format: functional, cell-based. In a few lines:
(§2)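 Basal DOT1L transcript in untreated myeloma cell lines measured by qRT-PCR, normalized to ACTB; mean of 3 replicates with SEM.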

For assay [18], the system named is RPMI-8226. Briefly: Upregulation of ENC1 gene in human RPMI-8226 cells at 1 uM for 6 days by. Type of assay: functional, cell-based. The conditions noted are these: time 6.0 day. The procedure, abridged:
as §1

Assay [19] deals with RPMI-8226. Briefly: Upregulation of RIMBP3 gene in human RPMI-8226 cells at 1 uM for 6 days by. Type of assay: functional, cell-based. The conditions noted are these: time 6.0 day.
Assay [20] deals with MM1.S. Briefly: Upregulation of FCGR2B gene in human MM1.S cells at 1 uM for 6 days by. Type of assay: functional, cell-based. The conditions noted are these: time 6.0 day. In a few lines: as §1
In assay [21] the test system is MM1.S. Briefly: Upregulation of CXCL9 gene in human MM1.S cells at 1 uM for 6 days by. The conditions noted are these: time 6.0 day. Type of assay: functional, cell-based. The procedure, abridged:
as §1

Assay [22] relates to RPMI-8226. Kind of assay: Upregulation of ZNF75D gene in human RPMI-8226 cells at 1 uM for 6 days by. The conditions noted are these: time 6.0 day. Format: functional, cell-based.
Assay [23] deals with MM1.S. Briefly: Upregulation of MILR1 gene in human MM1.S cells at 1 uM for 6 days by. Format: functional, cell-based. The conditions noted are these: time 6.0 day.
Assay [24] deals with RPMI-8226. Kind of assay: Upregulation of PYCARD gene in human RPMI-8226 cells at 1 uM for 6 days by. Type of assay: functional, cell-based. The conditions noted are these: time 6.0 day.
For assay [25], the system named is MM1.S. Kind of assay: Upregulation of APH1B gene in human MM1.S cells at 1 uM for 6 days by. Format: functional, cell-based. The conditions noted are these: time 6.0 day.
The subject of assay [26] is RPMI-8226. Kind of assay: Upregulation of SMIM14 gene in human RPMI-8226 cells at 1 uM for 6 days by. The conditions noted are these: time 6.0 day. Type of assay: functional, cell-based.
In assay [27] the test system is RPMI-8226. Kind of assay: Upregulation of CACNB3 gene in human RPMI-8226 cells at 1 uM for 6 days by. Format: functional, cell-based. The conditions noted are these: time 6.0 day.
The test system of a further assay is U-266. Briefly: Upregulation of DOT1L in human U-266 cells by qRT-PCR analysis. Format: functional, cell-based. The procedure, abridged: as §2
Assay [28] relates to MM1.S. Kind of assay: Upregulation of PRDM8 gene in human MM1.S cells at 1 uM for 6 days by. Type of assay: functional, cell-based. The conditions noted are these: time 6.0 day.
Assay [29] has as its system RPMI-8226. Briefly: Upregulation of ZG16B gene in human RPMI-8226 cells at 1 uM for 6 days by. Format: functional, cell-based. The conditions noted are these: time 6.0 day.
In assay [30] the test system is MM1.S. Kind of assay: Upregulation of EMILIN2 gene in human MM1.S cells at 1 uM for 6 days by. Type of assay: functional, cell-based. The conditions noted are these: time 6.0 day. In a few lines:
as §1

A further assay deals with KMS-12-PE. Briefly: Antiproliferative activity against human KMS-12-PE cells treated upto 14 days with replacement of fresh medium containing drug every 3 to 4 days by cell counting kit-8 method. Format: functional, cell-based. The conditions noted are these: time <= 14.0 day. In a few lines:
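Screen of histone methylation modifier inhibitors in 6-well plates at 3 × 10^4 to 1 × 10^5 cells/well. Drug at 1 μM or DMSO for up to 14 days, with medium and drug refreshed every 3-4 days. CCK-8 read on days 3-4 and 11-14. Values normalized to DMSO; mean of 5 replications ± SEM; unpaired two-sided t-test.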
For orientation: Tetrazolium assays rely on reduction of a dye to a coloured formazan, in cell work by metabolically active cells.

Assay [31] concerns MM1.S. Kind of assay: Upregulation of SOAT2 gene in human MM1.S cells at 1 uM for 6 days by. Format: functional, cell-based. The conditions noted are these: time 6.0 day.
In assay [32] the test system is RPMI-8226. Kind of assay: Upregulation of IGFBP6 gene in human RPMI-8226 cells at 1 uM for 6 days by. Type of assay: functional, cell-based. The conditions noted are these: time 6.0 day.
Assay [33] relates to MM1.S. Briefly: Upregulation of HLA-DQB1 gene in human MM1.S cells at 1 uM for 6 days by. Format: functional, cell-based. The conditions noted are these: time 6.0 day.
The subject of assay [34] is RPMI-8226. Briefly: Upregulation of HLA-DQB1 gene in human RPMI-8226 cells at 1 uM for 6 days by. Type of assay: functional, cell-based. The conditions noted are these: time 6.0 day.
Assay [35] relates to RPMI-8226. Kind of assay: Upregulation of ISG15 gene in human RPMI-8226 cells at 1 uM for 6 days by. Format: functional, cell-based. The conditions noted are these: time 6.0 day.
Assay [36] has as its system RPMI-8226. Kind of assay: Upregulation of PTPN13 gene in human RPMI-8226 cells at 1 uM for 6 days by. Type of assay: functional, cell-based. The conditions noted are these: time 6.0 day.
Assay [37] concerns MM1.S. Kind of assay: Upregulation of CCR5 gene in human MM1.S cells at 1 uM for 6 days by. The conditions noted are these: time 6.0 day. Format: functional, cell-based.
Assay [38] has as its system MM1.S. Kind of assay: Upregulation of CPED1 gene in human MM1.S cells at 1 uM for 6 days by. Type of assay: functional, cell-based. The conditions noted are these: time 6.0 day. In a few lines: as §1
Assay [39] concerns RPMI-8226. Kind of assay: Upregulation of APOL4 gene in human RPMI-8226 cells at 1 uM for 6 days by. Type of assay: functional, cell-based. The conditions noted are these: time 6.0 day.
Assay [40] deals with MM1.S. Kind of assay: Induction of apoptosis in human MM1.S cells assessed as late apoptotic cells at 1 uM for 3 days by annexin-V based propidium iodide staining based flow cytometric analysis (reference value: 0.15%). Type of assay: functional. The conditions noted are these: time 3 day. On the technique in general: In flow cytometry, cells or beads pass a laser one at a time.

Assay [41] relates to RPMI-8226. Briefly: Upregulation of IFN in human RPMI-8226 cells assessed as increase in IFITM1 gene at 1 uM for 6 days by qRT-PCR analysis. The conditions noted are these: time 6.0 day.
Assay [42] relates to MM1.S. Briefly: Induction of apoptosis in human MM1.S cells assessed as necrotic cells at 1 uM for 3 days by annexin-V based propidium iodide staining based flow cytometric analysis (reference value: 0.064%). The conditions noted are these: time 3 day. Type of assay: functional.
The test system of assay [43] is RPMI-8226. Briefly: Induction of apoptosis in human RPMI-8226 cells assessed as early apoptotic cells at 1 uM for 6 days by annexin-V based propidium iodide staining based flow cytometric analysis (reference value: 6.19%). Type of assay: functional. The conditions noted are these: time 6 day.

Activity calls are given as the source filed them. The rule behind the calls is not given here.

For `CC(C)N(CCCNC(=O)Nc1ccc(C(C)(C)C)cc1)C[C@H]1O[C@@H](n2cc(Br)c3c(N)ncnc32)[C@H](O)[C@@H]1O`, the result in the assay on MM1.S [1], in the assay on MM1.S [2], in the assay on MM1.S [3], in the assay on MM1.S [4], in the assay with RPMI-8226 [5] and in the assay on RPMI-8226 [6] was Active. In addition, the result with RPMI-8226 [7], with MM1.S [8], in the assay on RPMI-8226 [9], with MM1.S [10], with RPMI-8226 [11] and in the assay with MM1.S [12] was Active. Moreover, the outcome in the assay with RPMI-8226 [13], in the assay on RPMI-8226 [14], in the assay on RPMI-8226 [15], with MM1.S [16], with RPMI-8226 [17] and in the assay on KMS-12-BM was Active. Moreover, the outcome in the assay on RPMI-8226 [18], with RPMI-8226 [19], with MM1.S [20], in the assay on MM1.S [21], in the assay with RPMI-8226 [22] and in the assay on MM1.S [23] was Active. The outcome with RPMI-8226 [24], in the assay on MM1.S [25], with RPMI-8226 [26], in the assay on RPMI-8226 [27], in the assay on U-266 and with MM1.S [28] was Active. Also, the outcome with RPMI-8226 [29], with MM1.S [30], in the assay with MM1.S [31], with RPMI-8226 [32], in the assay on MM1.S [33] and in the assay on RPMI-8226 [34] was Active. Moreover, the outcome with RPMI-8226 [35], with RPMI-8226 [36], in the assay with MM1.S [37], in the assay with MM1.S [38] and in the assay on RPMI-8226 [39] was Active. Also, in the assay with KMS-12-PE, the outcome was inactive.
Regarding `CC(C)N(C[C@H]1O[C@@H](n2cnc3c(N)ncnc32)[C@H](O)[C@@H]1O)[C@H]1C[C@@H](CCc2nc3cc(C(C)(C)C)ccc3[nH]2)C1` [PINOMETOSTAT], the Activity came out at 0.083% in the assay on MM1.S [40], 0.06% in the assay on MM1.S [42] and 22.4% with RPMI-8226 [43]. Moreover, the result in the assay with RPMI-8226 [41] was Active.
